From ChEMBL document CHEMBL1811845, “Modulation of GABAA-receptors by honokiol and derivatives: subtype selectivity and structure-activity relationship” (J Med Chem, 2011)

Assays:
[1] = biological target: T1, GABA-A receptor; GABA-A site (alpha1/beta2 interface) (Homo sapiens, UniProt P14867+P47870); test: Modulation of GABA Aalpha1beta2 receptor expressed in Xenopus laevis oocytes assessed as potentiation of GABA-induced chloride current at holding potential -70 mV by two-microelectrode voltage clamp technique; type: cell-based, Oocyte
T1 sequence (P14867 whole entry): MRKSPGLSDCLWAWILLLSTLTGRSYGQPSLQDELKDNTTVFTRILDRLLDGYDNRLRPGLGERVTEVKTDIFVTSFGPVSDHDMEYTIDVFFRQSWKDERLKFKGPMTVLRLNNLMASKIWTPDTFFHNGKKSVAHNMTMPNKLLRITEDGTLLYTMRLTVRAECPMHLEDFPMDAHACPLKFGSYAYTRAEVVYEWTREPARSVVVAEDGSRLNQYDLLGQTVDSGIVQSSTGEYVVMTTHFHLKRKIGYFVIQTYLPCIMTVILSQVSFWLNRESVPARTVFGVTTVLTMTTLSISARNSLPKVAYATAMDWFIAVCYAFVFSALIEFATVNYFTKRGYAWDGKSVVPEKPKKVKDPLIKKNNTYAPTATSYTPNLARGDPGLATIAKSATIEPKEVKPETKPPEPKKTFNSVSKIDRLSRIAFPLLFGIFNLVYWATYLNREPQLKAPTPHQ
T1 sequence (P47870 whole entry): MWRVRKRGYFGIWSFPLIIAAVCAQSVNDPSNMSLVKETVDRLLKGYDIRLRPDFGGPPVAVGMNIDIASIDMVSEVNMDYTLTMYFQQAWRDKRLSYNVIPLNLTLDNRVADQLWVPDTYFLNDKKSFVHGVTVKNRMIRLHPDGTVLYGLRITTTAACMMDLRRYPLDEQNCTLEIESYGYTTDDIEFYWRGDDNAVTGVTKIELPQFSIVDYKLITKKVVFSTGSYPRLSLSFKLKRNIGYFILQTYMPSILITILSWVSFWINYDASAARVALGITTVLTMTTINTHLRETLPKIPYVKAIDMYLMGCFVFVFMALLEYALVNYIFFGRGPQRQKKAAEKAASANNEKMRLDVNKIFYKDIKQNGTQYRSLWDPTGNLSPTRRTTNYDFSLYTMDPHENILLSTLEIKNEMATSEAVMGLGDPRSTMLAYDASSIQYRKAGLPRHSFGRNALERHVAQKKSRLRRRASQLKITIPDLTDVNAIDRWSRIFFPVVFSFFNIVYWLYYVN
Outline: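 Stage V–VI Xenopus oocytes, defolliculated with 2 mg/mL collagenase, injected with α(1, 2, 3 or 5) and β2 cRNAs mixed 1:1, then kept at 18 °C in ND96 (pH 7.4). Enhancement = I(GABA+compound)/IGABA − 1. Curves were Hill-fitted for EC50. Bath DMSO was at most 0.3%, matched in controls.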

[2] = Octanol-water partition coefficient, log P of the compound; type: physicochemical
[3] = biological target: T2, GABA-A receptor; GABA-A site (alpha1/beta2 interface) (Homo sapiens) (UniProt P14867+P47870); test: Modulation of GABA Aalpha1beta2 receptor expressed in Xenopus laevis oocytes assessed as potentiation of GABA-induced chloride current at holding potential -70 mV by two-microelectrode voltage clamp technique relative to GABA; type: cell-based; settings: Oocyte
Outline: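 Oocytes were injected with α1, α2, α3 or α5 plus β2 cRNA at a 1:1 ratio and stored at 18 °C in ND96, pH 7.4. Enhancement was (I(GABA+compound)/IGABA)−1, and concentration-response data were Hill-fitted for EC50 and nH. Matched DMSO was ≤0.3%.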

[4] = biological target: T2, GABA-A receptor; GABA-A site (alpha1/beta2 interface) (Homo sapiens); test: Modulation of GABA Aalpha1beta2 receptor expressed in Xenopus laevis oocytes assessed as potentiation of GABA-induced chloride current at holding potential -70 mV at 30 uM by two-microelectrode voltage clamp technique relative to GABA; type: cell-based; settings: Oocyte
Outline: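 Single-concentration screen at 30 μM on α1β2 receptors (cRNA 1:1) in Xenopus oocytes. Enhancement was (I(GABA+compound)/IGABA)−1. DMSO was matched in control and test solutions, maximum 0.3% in the bath.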

| EC50 [1] [µM] | logP ([2]; read-out: logP) | Smax [3] [%] | Activity [4] [%] | logP [2] | Compound |
| --- | --- | --- | --- | --- | --- |
| 105 | 2.72 | 177 | 15 | – | COc1ccc(-c2cc(CCO)ccc2O)cc1CCO |
| – | 7.6 | – | 22 | – | C=CCc1ccc(OCCC)c(-c2ccc(OCCC)c(CC=C)c2)c1 |
| – | 6.06 | – | 7 | – | C=CCc1cc(-c2ccc(OC)c(CC=C)c2)c(O)c(N(CC)CC)c1 |
| 34.2 | 3.64 | 161 | 68 | – | COc1ccc(-c2cc(CC(C)O)ccc2O)cc1CC(C)O (stereo unspecified) |
| 54.3 | 5.43 | 2800 | 687 | – | C=CCc1ccc(O)c(-c2cc(CC=C)ccc2OC)c1 |
| 9.3 | 5.11 | 2030 | 1840 | – | C=CCc1cc(NC)c(O)c(-c2ccc(OC)c(CC=C)c2)c1 |
| 35.2 | 5.09 | 148 | 53 | – | C=CCc1cccc(-c2cccc(CC=C)c2O)c1O |
| 12.4 | 4.79 | 2710 | 2180 | – | C=CCc1cc(N)c(O)c(-c2ccc(OC)c(CC=C)c2)c1 |
| – | 7.27 | – | 28 | – | C=CCc1ccc(O)c(-c2ccc(OCCCCC)c(CC=C)c2)c1 |
| 25 | 5.4 | 227 | 120 | – | C=CCc1cc(-c2ccc(OC)c(CC=C)c2)c(O)c([N+](=O)[O-])c1 |
| 18.5 | 5.38 | 326 | 215 | – | C=CCc1cc(-c2ccc(OC)c(CC=C)c2)c(O)c(N(C)C)c1 |
| 8.4 | 5.99 | 1340 | 1230 | – | C=CCc1cc(-c2cc(CC(C)Br)ccc2O)ccc1OC (stereo unspecified) |
| 27.2 | 5.43 | 1530 | 822 | – | C=CCc1ccc(O)c(-c2ccc(OC)c(CC=C)c2)c1 [METHYLHONOKIOL] |
| 23.7 | 5.16 | 110 | 73 | – | C=CCc1cc(-c2ccc(O)c(CC=C)c2)ccc1O |
| 16.9 | 5.99 | 952 | 589 | – | C=CCc1ccc(O)c(-c2ccc(OC)c(CC(C)Br)c2)c1 (stereo unspecified) |
| – | – | – | 1 | 9.37 | C=CCc1ccc(OCCCCC)c(-c2ccc(OCCCCC)c(CC=C)c2)c1 |
| – | 1.57 | – | 4 | – | COc1ccc(-c2cc(CC(O)CO)ccc2O)cc1CC(O)CO (stereo unspecified) |
| – | 6.37 | – | 14 | – | C=CCc1ccc(OCC)c(-c2ccc(OCC)c(CC=C)c2)c1 |
| 42.1 | 5.69 | 368 | 110 | – | C=CCc1ccc(OC)c(-c2ccc(OC)c(CC=C)c2)c1 |

| Compound | EC50 [1] [µM] | logP ([2]; read-out: logP) | Smax [3] [%] | Activity [4] [%] | logP [2] |
| --- | --- | --- | --- | --- | --- |
| C=CCc1ccc(O)c(-c2cc(CC=C)ccc2O)c1 [MAGNOLOL] | 36.8 | 5.16 | 963 | 357 | – |
| C=CCc1ccc(OCCC)c(-c2ccc(O)c(CC=C)c2)c1 | 14.8 | 6.38 | 145 | 93 | – |
| CCCc1ccc(O)c(-c2ccc(OC)c(CCC)c2)c1 | 12.7 | 6.01 | 1440 | 1060 | – |
| C=CCc1ccc(O)c(-c2ccc(OC)c(/C=C\C)c2)c1 | 19.7 | 5.45 | 1000 | 605 | – |
| C=CCc1ccc(OCCCCC)c(-c2ccc(O)c(CC=C)c2)c1 | – | 7.27 | – | 13 | – |
| C=CCc1ccc(O)c(-c2ccc(OCC)c(CC=C)c2)c1 | 59.9 | 5.77 | 865 | 345 | – |
| C=CCc1cc(NCC)c(O)c(-c2ccc(OC)c(CC=C)c2)c1 | 7.7 | 5.45 | 2290 | 2140 | – |
| C=CCc1ccc(OCC)c(-c2ccc(O)c(CC=C)c2)c1 | 14.3 | 5.77 | 1400 | 1080 | – |
| CCCCC=CCc1ccc(O)c(-c2ccc(OC)c(CC=CCCCC)c2)c1 (mixture of isomers) | 2 | 8.36 | – | -2 | – |
| C=CCc1ccc(OC2CC2)c(-c2ccc(OCCC)c(CC=C)c2)c1 | 22 | 6.38 | 608 | 339 | – |
